Measurements: ChEMBL document CHEMBL2034823, “Synthesis and antiviral activity of certain second generation methylenecyclopropane nucleosides” (Bioorg Med Chem, 2012)

Legend:
[1] = system: Human betaherpesvirus 5; test: Antiviral activity against HCMV infected in human HFF cells assessed as reduction in cytopathic effect after 8 days by plaque reduction assay; type: functional, organism-based; settings: Human betaherpesvirus 5, HFF, 192 h
How it was run: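 HFF monolayers seeded 2 days ahead and infected with AD169 at about 30 plaques per well, with 1 h adsorption. Compound was then added in MEM with 2% FBS, L-glutamine, penicillin, gentamycin and pooled human gamma globulin. After 8 days, neutral red stain and plaque counts by stereomicroscope. EC50 interpolated. Duplicate wells.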

[2] = Cytotoxicity against human HFF cells after 3 to 8 days by crystal voilet staining; type: cell-based
How it was run: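 Uninfected HFF cells exposed to the same concentrations as in the CPE assays (3 days for HSV, 7 for VZV, […]). Stained with crystal violet. CC50 is the concentration reducing cell number by 50%. Duplicate wells.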

[3] = system: Human gammaherpesvirus 4; test: Antiviral activity against EBV Akata infected in human Akata cells assessed as reduction in viral DNA after 72 hrs by hybridization assay; type: functional, organism-based; settings: human gammaherpesvirus 4, Akata
How it was run: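 Akata cells kept in RPMI 1640 with 10% FBS, L-glutamine, penicillin and gentamicin. Latent infection was switched to productive by adding goat anti-human IgG, and cells were seeded into compound dilutions made in growth medium. After 72 h the DNA was denatured and blotted onto nylon membrane. Viral DNA was measured with a digoxigenin-labeled probe plus anti-hapten antibody. EC50 is the concentration halving viral DNA. Duplicate wells.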

[4] = Cytotoxicity against human Akata cells after 7 days by Cell-Titer Glo assay; type: cell-based
How it was run: (§1)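 Uninfected Akata, BCBL1, HSB-2 or MOLT-3 cells incubated with compound for seven days under the matching antiviral-assay conditions. CellTiter-Glo added and luminescence read. CC50 is the concentration reducing cell number by 50%.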

[5] = Cytotoxicity against human HSB2 cells after 7 days by Cell-Titer Glo assay; type: cell-based, CCRF-HSB-2; how it was run: as §1
[6] = Antiviral activity against HHV-6B infected in human Molt3 cells assessed as reduction in viral DNA after 7 days by hybridization assay; type: functional, cell-based, Human herpesvirus 6B; settings: Human betaherpesvirus 6B, MOLT-3, 168 h
How it was run: (§2)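 Compound serially diluted in medium. Uninfected HSB-2 cells were infected with HHV-6A (GS)-infected HSB-2 cells, and Molt-3 cells with HHV-6B (Z29)-infected Molt-3 cells. Incubation 7 days at 37 °C. Lysis in 4.5 M NaCl/1.2 M NaOH, then transfer to nylon membrane. Viral DNA quantified by digoxigenin-probe hybridization and EC50 calculated. Duplicate wells.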

[7] = Cytotoxicity against human MOLT3 cells after 7 days by Cell-Titer Glo assay; type: cell-based, MOLT-3; how it was run: as §1
[8] = system: Human gammaherpesvirus 8; test: Antiviral activity against HHV-8 infected in human BCBL1 cells assessed as reduction in viral DNA after 7 days by qPCR analysis; type: functional, organism-based; settings: Human gammaherpesvirus 8, BCBL1, 168 h
How it was run: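 BCBL1 cells kept in RPMI 1640 with 10% FBS, penicillin, gentamycin and L-glutamine. Lytic infection induced with phorbol 12-myristate 13-acetate, then cells added to triplicate compound dilutions. Incubation 7 days at 37 °C in humidified CO2. EC50 is the concentration halving viral DNA accumulation.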

[9] = Cytotoxicity against human BCBL1 cells after 7 days by Cell-Titer Glo assay; type: cell-based; how it was run: as §1
[10] = Antiviral activity against HHV-6A infected in human HSB2 cells assessed as reduction in viral DNA after 7 days by hybridization assay; type: functional, cell-based, Human herpesvirus 6A; settings: Human betaherpesvirus 6A, HSB2, 168 h; how it was run: as §2
[11] = system: Human alphaherpesvirus 1; test: Antiviral activity against HSV-1 infected in human HFF cells assessed as reduction in cytopathic effect after 3 days by crystal violet staining; type: functional, organism-based; settings: Human alphaherpesvirus 1, HFF, 72 h
How it was run: (§3)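 Compound diluted over HFF monolayers, then HSV-1 (E-377) or HSV-2 (MS) added at MOI about 0.01 PFU/cell. Held 3 days in humidified 5% CO2. Stained 4 h with 0.1% crystal violet in formalin, rinsed, dried 24 h, and absorbance read at 595 nm. EC50 is 50% CPE reduction. Duplicate wells.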

[12] = system: Human alphaherpesvirus 2; test: Antiviral activity against HSV-2 infected in human HFF cells assessed as reduction in cytopathic effect after 3 days by crystal violet staining; type: functional, organism-based; settings: Human alphaherpesvirus 2, HFF, 72 h; how it was run: as §3
[13] = system: Human alphaherpesvirus 3; test: Antiviral activity against VZV infected in human HFF cells assessed as reduction in cytopathic effect after 7 days by crystal violet staining; type: functional, organism-based; settings: Human alphaherpesvirus 3, HFF, 168 h

| Compound | IC50 [1] [µM] | IC50 [3] [µM] | IC50 [6] [µM] | IC50 [8] [µM] | IC50 [10] [µM] | IC50 [11] [µM] | IC50 [12] [µM] | IC50 [13] [µM] | CC50 [2] [µM] | CC50 at 168 h [4] [µM] | CC50 at 168 h [5] [µM] | CC50 at 168 h [7] [µM] | CC50 at 168 h [9] [µM] |
| --- | --- | --- | --- | --- | --- | --- | --- | --- | --- | --- | --- | --- | --- |
| CNc1nc(N)nc2c1ncn2/C=C1/CC1(CO)CO | > 300 | > 24 | > 20 | 62 | > 20 | > 300 | > 300 | > 300 | 265 | > 24 | > 20 | > 20 | 67 |
| CC(C)CNc1nc(N)nc2c1ncn2/C=C1/CC1(CO)CO | > 300 | > 24 |  | > 20 | > 20 | > 300 | > 300 | > 300 | > 300 | > 24 | > 20 |  | > 20 |
| Nc1nc(NC2CCCC2)c2ncn(/C=C3/CC3(CO)CO)c2n1 | > 60 | > 20 | > 20 | 63 | > 20 | > 60 | > 60 | > 60 | > 300 | > 20 | > 20 | > 20 | 71.7 |
| Nc1nc(NC2CCCCC2)c2ncn(/C=C3/CC3(CO)CO)c2n1 | > 300 | > 24 |  | > 20 | > 20 | > 300 | > 300 | > 300 | > 300 | > 24 | > 20 |  | > 20 |
| Nc1nc(NCc2ccccc2)c2ncn(/C=C3/CC3(CO)CO)c2n1 | > 60 | > 24 | > 20 |  | > 20 | > 300 | > 300 | > 60 | > 300 | > 24 | > 20 | > 20 | 19.9 |
| CN(C)c1nc(N)nc2c1ncn2/C=C1/CC1(CO)CO | > 300 | > 24 |  | > 20 | > 20 | > 300 | > 300 | 180 | > 300 | > 24 | > 20 |  | > 20 |
| Nc1nc(N2CCCC2)c2ncn(/C=C3/CC3(CO)CO)c2n1 | > 300 | > 24 |  | > 20 | > 20 | > 300 | > 300 | > 300 | > 300 | > 24 | > 20 |  | > 20 |
| CCCOc1nc(N)nc2c1ncn2/C=C1/CC1(CO)CO | 1.1 | 8.9 | 6.6 | 16 | 18 | > 300 | > 300 | 2.9 | > 300 | > 20 | > 20 | > 20 | > 20 |
| C=CCOc1nc(N)nc2c1ncn2/C=C1/CC1(CO)CO | 1.1 | 11 | 11.4 | 17 | > 20 | > 300 | > 300 | > 300 | > 300 | > 20 | > 20 | > 20 | > 20 |
| CCCCCOc1nc(N)nc2c1ncn2/C=C1/CC1(CO)CO | 0.5 | 0.5 | > 20 | > 20 | > 20 | > 300 | > 300 | > 60 | 259 | > 20 | > 20 | > 20 | > 20 |
| CCCCCCOc1nc(N)nc2c1ncn2/C=C1/CC1(CO)CO | 3.9 | 7.3 | 9.5 | > 20 | > 20 | > 300 | > 300 |  | > 200 | > 20 | > 20 | > 20 | > 20 |
| CC(C)CSc1nc(N)nc2c1ncn2/C=C1/CC1(CO)CO | 31 | 2.3 |  | > 20 | > 20 | > 300 | > 300 | > 50 | > 300 | > 20 | 60 |  | > 20 |
| COc1nc(N)nc2nc[nH]c12 | 2.8 | 1 | > 20 | 13 | > 20 | > 300 | > 300 | 7.4 | 171 | > 20 | > 20 | > 20 | 51 |
| Nc1nc2c(ncn2COCCO)c(=O)[nH]1 [ACYCLOVIR] |  |  |  |  |  | 2.9 | 2.8 |  | > 300 |  |  |  |  |
| Nc1nc2c(ncn2COC(CO)CO)c(=O)[nH]1 [GANCICLOVIR] | 2.1 |  |  |  |  |  |  |  | > 300 |  |  |  |  |

Continued, in another order:

| IC50 [1] [µM] | IC50 [3] [µM] | IC50 [6] [µM] | IC50 [8] [µM] | IC50 [10] [µM] | IC50 [11] [µM] | IC50 [12] [µM] | IC50 [13] [µM] | Compound | CC50 [2] [µM] | CC50 at 168 h [4] [µM] | CC50 at 168 h [5] [µM] | CC50 at 168 h [7] [µM] | CC50 at 168 h [9] [µM] |
| --- | --- | --- | --- | --- | --- | --- | --- | --- | --- | --- | --- | --- | --- |
| 24 | > 20 | > 20 | 71 | > 20 | > 60 | > 60 | > 60 | Nc1nc(NC2CC2)c2ncn(/C=C3/CC3(CO)CO)c2n1 | > 300 | > 20 | > 20 | > 20 | 71.5 |
| > 300 | > 24 |  | > 20 | > 20 | > 300 | > 300 | > 300 | CCCNc1nc(N)nc2c1ncn2/C=C1/CC1(CO)CO | > 300 | > 24 | > 20 |  | > 20 |
| 160 | > 24 |  | > 20 | > 20 | > 300 | > 300 | > 300 | CC(C)Nc1nc(N)nc2c1ncn2/C=C1/CC1(CO)CO | > 300 | > 24 | > 20 |  | > 20 |
| > 60 | > 24 | > 20 | > 20 | > 20 | > 300 | > 300 | > 300 | CCCCNc1nc(N)nc2c1ncn2/C=C1/CC1(CO)CO | > 300 | > 24 | > 20 | > 20 | > 20 |
| > 300 | > 24 |  | > 20 | > 20 | > 300 | > 300 | > 300 | Nc1nc(N2CCOCC2)c2ncn(/C=C3/CC3(CO)CO)c2n1 | > 300 | > 24 | > 20 |  | > 20 |
| 1.6 | 11.9 | 11.2 | > 20 | > 20 | > 300 | > 300 | > 100 | CCOc1nc(N)nc2c1ncn2/C=C1/CC1(CO)CO | > 300 | > 20 | > 20 | > 20 | > 20 |
| 1.6 | 1.6 | 3.2 | > 20 | > 20 | > 300 | > 300 | > 100 | CCCCOc1nc(N)nc2c1ncn2/C=C1/CC1(CO)CO | > 300 | > 20 | > 20 | > 20 | > 20 |
